Assay outcomes (PubChem BioAssay)
Sampled rows, rich in hits. Any-hit rate of the full collection: about 2.1%.
SMARCA2 act = SMARCA2 (BRM) function activators, primary screen, cell-based, luminescence, high throughput; AID 652017, 2013; MG213 cells, MMTV-luciferase reporter, dexamethasone, overnight; 370,000 compounds, 1% hits; activation, % at 9.1 µM; in the data active = activation above about 7.8%
CFTR F508del cor = F508del CFTR correction, initial screen, CFBE line, single point; activity (quench increase), % at 7.58 µM; 350,000 compounds, 0.36% hits; CFBE cells, YFP halide quenching; stimulated with forskolin plus potentiator P3; % fluorescence drop versus neutral controls;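 active = mean added fluorescence quench of at least 8% versus neutral control, with both replicates also reaching 8%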;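 also: cells transiently co-express mutant CFTR-F508del with the halide-sensitive YFP; corrector assay measuring rescue of mutant channel to the surface after 24 h compound exposure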
MC4R antag cAMP = MC4R antagonists of cAMP signaling, primary screen, cell-based, TR-FRET, antagonist arm of biased-ligand search; MC4R-expressing cells, MTII-stimulated cAMP, LANCE TR-FRET; 360,000 compounds, 0.48% hits; inhibition, % at 6.5 µM; AID 540295, 2011;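 active = inhibition above its plate's cutoff, the mean of tested wells on that plate plus 3 SD, cut at about 29% in these data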
Target sequence (P32245 whole entry, looked up): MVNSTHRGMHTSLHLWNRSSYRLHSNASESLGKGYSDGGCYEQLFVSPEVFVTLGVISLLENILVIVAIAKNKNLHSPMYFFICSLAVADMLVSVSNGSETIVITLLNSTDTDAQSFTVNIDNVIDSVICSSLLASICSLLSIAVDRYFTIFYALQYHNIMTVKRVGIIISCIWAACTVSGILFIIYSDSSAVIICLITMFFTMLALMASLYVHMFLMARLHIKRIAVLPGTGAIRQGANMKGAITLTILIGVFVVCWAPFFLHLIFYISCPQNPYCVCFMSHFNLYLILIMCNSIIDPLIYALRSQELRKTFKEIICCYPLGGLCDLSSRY
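Assay system: U2OS-MC4R stable cell line; Also added: Melanotan II; Technique: Eu-cAMP/anti-cAMP TR-FRET, emission 671 nm; Times: 30-min compound, 1-h challenge, 1-h detection, room temperature.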
MC4R barr agon = MC4R agonists recruiting beta-arrestin, primary screen, cell-based, luminescence, agonist arm of biased-ligand search; 360,000 compounds, 0.98% hits; U2OS MC4R beta-arrestin complementation; percent of melanotan II response, DMSO zero; Melanocortin receptor 4 (Homo sapiens), P32245; activation, % at 8.9 µM;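 active = activation above a per-plate cutoff, the mean activation of sample wells on that plate plus 3 SD, cut at about 8% in these data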
U2OS cAMP counter = nonselective cAMP signaling inhibitors, parental cells, counter-screen for MC4R biased antagonist project, cell-based, TR-FRET, U2OS, forskolin, triplicate | shares compounds with MC4R antag cAMP | LANCE TR-FRET | 1,600 compounds, 26% hits | inhibition, % at 6.5 µM;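 active = mean inhibition over triplicates above the low-control well mean plus 3 SD, set per campaign, cut at about 13% in these data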;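 also: signal is single emission at 671 nm which falls as cellular cAMP rises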
MC4R cAMP antag = MC4R cAMP antagonists, retest, confirmation, cell-based, TR-FRET. shares compounds with MC4R antag cAMP. MC4R-expressing cells, MTII-stimulated cAMP. inhibition, % at 6.5 µM. 1,600 compounds, 27% hits; in the data active = inhibition above about 29%
Hits are given with their value; . = inactive; / = no result shown; + = active, no number.

SMILES	SMARCA2 act	CFTR F508del cor	MC4R antag cAMP	MC4R barr agon	U2OS cAMP counter	MC4R cAMP antag
O=c1c2ccccc2sn1-c1nccs1	.	.	38	.	.	.
C[C@H](CO)N1C[C@H](C)[C@H](CN(C)C(=O)CCCN(C)C)OCCCC[C@H](C)Oc2ccc(NC(=O)c3ccccc3)cc2C1=O	/	.	/	/	/	/
CC(=O)N1[C@H](C(=O)NCc2ccccc2Cl)[C@@H](CO)[C@@H]2Cn3c(ccc(-c4ccncc4)c3=O)[C@@H]21	/	.	/	/	/	/
C/C=C/c1ccc2c(c1)O[C@@H](CN(C)C(=O)Nc1ccccc1)[C@@H](C)CN([C@@H](C)CO)S2(=O)=O	/	.	/	/	/	/
O=C(/C=C/c1ccccc1)c1ccc(NC2=NCCCS2)cc1	.	/	.	.	/	/
C[C@H]1CCCCO[C@@H](CN(C)Cc2ccncc2)[C@@H](C)CN([C@@H](C)CO)C(=O)c2cc(NS(=O)(=O)c3ccccc3)ccc2O1	/	.	/	/	/	/
C[C@@H]1CN([C@H](C)CO)C(=O)CCCn2cc(nn2)CO[C@@H]1CN(C)C(=O)c1ccncc1	/	.	/	/	/	/
CO[C@H]1CN(C)C(=O)c2ccc(NC(=O)C3CCCCC3)cc2OC[C@H](C)N(Cc2nccs2)C[C@@H]1C	/	.	/	/	/	/
C[C@H]1CN([C@@H](C)CO)C(=O)c2cc(NC(=O)Nc3cccc4ccccc34)ccc2O[C@@H]1CN(C)S(=O)(=O)c1ccc(F)cc1	/	.	/	/	/	/
Cc1ccccc1OCC(=O)Nc1ccccc1NC(=O)c1ccco1	.	.	.	.	/	/
O=C1CN(S(=O)(=O)Cc2ccccc2)C[C@@H]2[C@@H](c3ccc(C#Cc4cccnc4)cc3)[C@H](CO)N12	/	.	/	/	/	/
COc1ccc(C(=O)Nc2ccc3c(c2)C(=O)N(C)C[C@H](OC)[C@@H](C)CN(C)[C@@H](C)CO3)cc1	/	.	/	/	/	/
COc1cccc(C(=O)Nc2ccc3c(c2)OC[C@@H](C)N(C(=O)C2CCCC2)C[C@H](C)[C@@H](OC)CN(C)C3=O)c1	/	.	/	/	/	/
O=c1sc(N2CCN(c3ccc(F)cc3)CC2)nc2ccsc12	.	.	+	.	.	.
CCOc1ccc(C(=O)NCC(=O)OC2CCOC2=O)cc1OCC (configuration not stated)	.	/	32	.	16	.
Cc1cc(C)cc(C(=O)NCC(=O)OCC(=O)NCc2ccco2)c1	.	.	39	.	.	.
COc1ccc(-c2cc3ccccc3oc2=O)cc1NC(=O)c1ccc([N+](=O)[O-])o1	.	/	.	.	/	/
CCOC(=O)c1cc(-c2ccccc2)sc1NC(=O)COC(=O)c1ccc(Cl)c(S(N)(=O)=O)c1	/	/	29	.	.	.
CC1CCN(C(=O)Cn2cnc3c(cnn3C(C)(C)C)c2=O)CC1	.	.	36	.	.	.
CO[C@@H]1CN(C)C(=O)c2ccc(NC(=O)C3CCCC3)cc2OC[C@@H](C)N(S(=O)(=O)c2ccc(Cl)cc2)C[C@H]1C	/	.	/	/	/	/
C#CC(=O)N(c1ccc(OC)c(OC)c1)C(C(=O)NC1CCCC1)c1cccs1 (configuration not stated)	.	.	62	10	.	63
COC(=O)[C@]1(CCC(=O)OC(C)(C)C)N=C(c2ccc(OCCCO)cc2)O[C@@H]1c1ccccc1	/	.	/	/	/	/
COc1ccccc1S(=O)(=O)N[C@@H]1CC[C@@H](CCn2cc(C3CCCCC3)nn2)O[C@@H]1CO	/	.	/	/	/	/
O=C(CNC(=O)c1ccc(Br)cc1)OC1CCOC1=O (configuration not stated)	.	.	.	.	/	/
CCn1c(CC(=O)Nc2ccc(F)cc2)nnc1SCC(=O)Nc1nnc(C)s1	.	.	30	.	.	.
SMILES	SMARCA2 act	CFTR F508del cor	MC4R antag cAMP	MC4R barr agon	U2OS cAMP counter	MC4R cAMP antag
CSCc1ccc(C(=O)Nc2ccc(C(N)=O)cc2)cc1	.	.	31	.	.	.
O=C(CSc1nnc(COc2ccccc2)o1)N1CCN(c2ccccc2)CC1	.	/	.	.	/	/
COc1ccc(-c2oc3ccc(-c4ccc(OC)nc4)cc3c2-c2ccc(OC)cc2)cc1	.	.	.	.	/	/
O=C(Nc1cc(Cl)ncn1)c1ccccc1	.	.	30	.	17	38
COc1ccc(C(CC(=O)Nc2nccs2)C(C)C)cc1 (configuration not stated)	.	.	.	.	/	/
CS(=O)(=O)c1ccc(Cl)c(NC(=O)COC(=O)CNC(=O)c2ccc(Br)o2)c1	.	/	32	.	.	.
Cc1ccc(NC(=O)c2ccccc2[N+](=O)[O-])nc1	.	/	38	.	.	.
CCOC(=O)CSc1nnc(NC(=O)c2cccc([N+](=O)[O-])c2)s1	.	/	39	.	.	.
CSCc1ccc(C(=O)NCc2ccc(C)cc2)cc1	.	/	.	.	/	/
O=C(Nc1cc(Cl)ccc1Oc1ccccc1)c1cnccn1	.	/	.	.	/	/
Cc1cnc(C(=O)OCC(=O)c2ccc(Br)s2)cn1	.	.	30	.	13	.
O=C(COc1cc(Cl)c(Cl)cc1Cl)Nc1ccncc1	.	/	.	.	/	/
COc1ccc(-n2c(SC3CCOC3=O)nc3ccccc32)cc1 (configuration not stated)	.	/	42	.	.	.
Cc1ccc(CNC(=O)CCC(=O)n2ncc3cc(C)ccc32)cc1	.	.	.	.	/	/
CCNC(=O)Cn1cc(C(F)(F)F)cc(Cl)c1=O	.	.	30	.	.	.
CN1CCN(C(=O)C[C@H]2CC[C@H]3[C@@H](COC[C@@H](O)CN3C(=O)Nc3ccc(Cl)cc3)O2)CC1	/	.	/	/	/	/
CC(C)OP(=O)(OC(C)C)/C(C=O)=N\Nc1ccc([N+](=O)[O-])cc1	.	.	39	.	.	.
Cc1ccc(N2C(=O)c3cccc([N+](=O)[O-])c3C2=O)cc1C	.	.	42	.	23	45
O=C(Nc1ccc2c(c1)OCO2)Nc1ccc2c(c1)OCO2	.	.	.	.	/	/
CCOc1ccc(S(=O)(=O)NCc2ccccn2)cc1NC(=O)c1ccccc1	.	.	.	.	/	/
C[C@@H]1CN([C@H](C)CO)C(=O)c2cc(-c3cccc(C#N)c3)cnc2O[C@@H]1CN(C)C(=O)C1CC1	/	.	/	/	/	/
COc1cccc(C(c2c(N)n(C)c(=O)n(C)c2=O)C(C)[N+](=O)[O-])c1 (configuration not stated)	.	.	33	.	.	.
